Measured values: ChEMBL document CHEMBL3286131, “Design, synthesis and systematic evaluation of cytotoxic 3-heteroarylisoquinolinamines as topoisomerases inhibitors” (Eur J Med Chem, 2014)
Where “and” joins values, the source holds several entries; their conditions need not be identical. Identical values can stand only once.

Assays:
HeLa [1] = assay: Cell cycle arrest in human HeLa cells assessed as accumulation at G2/M phase phase at 10 uM after 24 hrs using ethidium bromide staining by flow cytometry analysis relative to control; format: functional; settings: in the assay text read “propidium iodide staining” for “ethidium bromide staining”
How it was run: (§1)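 HeLa cells exposed to graded compound concentrations for 24 h, harvested by centrifugation, PBS-washed twice, fixed overnight on ice in 70% ethanol. Stained with 10 μg/mL propidium iodide plus 0.5 mg/mL RNase and 0.1% Triton X-100 in PBS, 30 min at 37 °C in the dark. Flow cytometry gates: sub-G0/G1, G0/G1, S, G2/M.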

[2] = Cytotoxicity against human HCT15 cells after 2 days; format: functional, cell-based, HCT-15
How it was run: (§2)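 Cells seeded at 2-4 × 10^4 per well in medium with 10% FBS and incubated overnight at 37 °C, 5% CO2. Graded compound concentrations added on day 2. CCK-8 reagent added on day 4 for a further 4 h, absorbance read at 450 nm. IC50 from a four-parameter logistic fit; mean ± S.D. of three experiments run in triplicate.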

HeLa [3] = assay: Cell cycle arrest in human HeLa cells assessed as accumulation at G0/G1 phase phase at 5 uM after 24 hrs using ethidium bromide staining by flow cytometry analysis relative to control; format: functional; settings: in the assay text read “propidium iodide staining” for “ethidium bromide staining”; how it was run: as §1
DU-145 = assay: Cytotoxicity against human DU145 cells after 2 days; format: functional, cell-based; how it was run: as §2
HeLa [4] = assay: Cell cycle arrest in human HeLa cells assessed as accumulation at G0/G1 phase phase at 25 uM after 24 hrs using […] by flow cytometry analysis relative to control; format: functional; how it was run: as §1
HeLa [5] = assay: Cell cycle arrest in human HeLa cells assessed as accumulation at S phase phase at 25 uM after 24 hrs using […] by flow cytometry analysis relative to control; format: functional; how it was run: as §1
HeLa [6] = assay: Cell cycle arrest in human HeLa cells assessed as accumulation at sub-G0/G1 phase at 25 uM after 24 hrs using […] by flow cytometry analysis relative to control; format: functional; how it was run: as §1
HeLa [7] = assay: Cell cycle arrest in human HeLa cells assessed as accumulation at G2/M phase phase at 25 uM after 24 hrs using […] by flow cytometry analysis relative to control; format: functional; how it was run: as §1
HeLa [8] = assay: Cell cycle arrest in human HeLa cells assessed as accumulation at sub-G0/G1 phase at 10 uM after 24 hrs using ethidium bromide staining by flow cytometry analysis relative to control; format: functional; settings: in the assay text read “propidium iodide staining” for “ethidium bromide staining”; how it was run: as §1
HeLa [9] = assay: Cell cycle arrest in human HeLa cells assessed as accumulation at S phase phase at 5 uM after 24 hrs using ethidium bromide staining by flow cytometry analysis relative to control; format: functional; settings: in the assay text read “propidium iodide staining” for “ethidium bromide staining”; how it was run: as §1
HeLa [10] = assay: Cell cycle arrest in human HeLa cells assessed as accumulation at S phase phase at 10 uM after 24 hrs using ethidium bromide staining by flow cytometry analysis relative to control; format: functional; settings: in the assay text read “propidium iodide staining” for “ethidium bromide staining”; how it was run: as §1
HeLa [11] = assay: Cell cycle arrest in human HeLa cells assessed as accumulation at G2/M phase phase at 50 uM after 24 hrs using […] by flow cytometry analysis relative to control; format: functional; how it was run: as §1
HeLa [12] = assay: Cell cycle arrest in human HeLa cells assessed as accumulation at S phase phase at 50 uM after 24 hrs using […] by flow cytometry analysis relative to control; format: functional; how it was run: as §1
HeLa [13] = assay: Cell cycle arrest in human HeLa cells assessed as accumulation at G0/G1 phase phase at 50 uM after 24 hrs using […] by flow cytometry analysis relative to control; format: functional; how it was run: as §1
HeLa [14] = assay: Cell cycle arrest in human HeLa cells assessed as accumulation at sub-G0/G1 phase at 50 uM after 24 hrs using […] by flow cytometry analysis relative to control; format: functional; how it was run: as §1
[15] = Cytotoxicity against human MCF10A cells after 2 days; format: cell-based, MCF-10A; settings: mcf-10a; how it was run: as §2
HeLa [16] = assay: Cell cycle arrest in human HeLa cells assessed as accumulation at G0/G1 phase phase at 10 uM after 24 hrs using ethidium bromide staining by flow cytometry analysis relative to control; format: functional; settings: in the assay text read “propidium iodide staining” for “ethidium bromide staining”; how it was run: as §1
T47D = assay: Cytotoxicity against human T47D cells after 2 days; format: functional, cell-based; how it was run: as §2
HeLa [17] = assay: Cell cycle arrest in human HeLa cells assessed as accumulation at G2/M phase phase at 5 uM after 24 hrs using ethidium bromide staining by flow cytometry analysis relative to control; format: functional; settings: in the assay text read “propidium iodide staining” for “ethidium bromide staining”; how it was run: as §1
[18] = target: T1, DNA topoisomerase 1 (Homo sapiens) (UniProt P11387); assay: Inhibition of recombinant human DNA topoisomerase-1-mediated relaxation of supercoiled DNA pBR322 at 20 uM after 7 hrs using ethidium bromide staining by agarose gel electrophoresis analysis
T1 sequence (whole entry): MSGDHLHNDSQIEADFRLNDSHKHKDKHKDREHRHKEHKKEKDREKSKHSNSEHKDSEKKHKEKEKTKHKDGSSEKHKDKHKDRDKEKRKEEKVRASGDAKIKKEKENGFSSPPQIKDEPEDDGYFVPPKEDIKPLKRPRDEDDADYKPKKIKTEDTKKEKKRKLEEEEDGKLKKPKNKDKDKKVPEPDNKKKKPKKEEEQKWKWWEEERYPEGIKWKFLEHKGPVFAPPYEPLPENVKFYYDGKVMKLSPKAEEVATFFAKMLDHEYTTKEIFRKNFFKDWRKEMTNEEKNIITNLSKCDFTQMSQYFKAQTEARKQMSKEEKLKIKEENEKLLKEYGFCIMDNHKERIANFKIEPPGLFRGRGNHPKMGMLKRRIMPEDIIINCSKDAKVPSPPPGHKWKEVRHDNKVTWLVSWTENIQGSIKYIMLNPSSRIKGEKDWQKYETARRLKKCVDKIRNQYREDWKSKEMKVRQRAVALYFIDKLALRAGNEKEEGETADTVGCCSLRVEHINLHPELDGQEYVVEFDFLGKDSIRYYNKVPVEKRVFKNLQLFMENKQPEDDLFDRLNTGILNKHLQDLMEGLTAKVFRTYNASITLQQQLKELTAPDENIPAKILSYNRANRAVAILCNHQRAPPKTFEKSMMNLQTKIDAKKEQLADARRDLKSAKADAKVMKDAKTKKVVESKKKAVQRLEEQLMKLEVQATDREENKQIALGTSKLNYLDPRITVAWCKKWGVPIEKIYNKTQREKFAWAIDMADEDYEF
How it was run: (§3)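 pBR322 (100 ng) incubated with recombinant human topo I (0.4 units) ± compound for 30 min at 37 °C. Buffer: 10 mM Tris-HCl pH 7.9, 150 mM NaCl, 0.1% BSA, 1 mM spermidine, 5% glycerol. Quenched with sarcosyl stop solution. 1% agarose gel run at 15 V for 7 h in TAE, ethidium bromide stain, supercoiled DNA quantified under UV.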

[19] = target: T1, DNA topoisomerase 1 (Homo sapiens); assay: Inhibition of recombinant human DNA topoisomerase-1-mediated relaxation of supercoiled DNA pBR322 at 100 uM after 7 hrs using ethidium bromide staining by agarose gel electrophoresis analysis; how it was run: as §3
[20] = target: DNA topoisomerase 2-alpha (Homo sapiens) (UniProt P11388); assay: Inhibition of human DNA topoisomerase-2a-mediated relaxation of supercoiled DNA pBR322 at 100 uM after 4 hrs using ethidium bromide staining by agarose gel electrophoresis analysis
How it was run: (§4)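 Supercoiled pBR322 (200 ng) incubated with human topo IIα (1 unit) ± compound for 30 min at 30 °C. Buffer: 10 mM Tris-HCl pH 7.9, 50 mM NaCl, 50 mM KCl, 5 mM MgCl2, 1 mM EDTA, 1 mM ATP, BSA. Stopped with EDTA. 1% agarose gel run at 25 V for 4 h in TAE, ethidium bromide stain, supercoiled DNA quantified by UV imaging.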

[21] = target: DNA topoisomerase 2-alpha (Homo sapiens) (UniProt P11388); assay: Inhibition of human DNA topoisomerase-2a-mediated relaxation of supercoiled DNA pBR322 at 20 uM after 4 hrs using ethidium bromide staining by agarose gel electrophoresis analysis; how it was run: as §4

DNA topoisomerase 2-alpha (Homo sapiens), sequence (P11388 whole entry): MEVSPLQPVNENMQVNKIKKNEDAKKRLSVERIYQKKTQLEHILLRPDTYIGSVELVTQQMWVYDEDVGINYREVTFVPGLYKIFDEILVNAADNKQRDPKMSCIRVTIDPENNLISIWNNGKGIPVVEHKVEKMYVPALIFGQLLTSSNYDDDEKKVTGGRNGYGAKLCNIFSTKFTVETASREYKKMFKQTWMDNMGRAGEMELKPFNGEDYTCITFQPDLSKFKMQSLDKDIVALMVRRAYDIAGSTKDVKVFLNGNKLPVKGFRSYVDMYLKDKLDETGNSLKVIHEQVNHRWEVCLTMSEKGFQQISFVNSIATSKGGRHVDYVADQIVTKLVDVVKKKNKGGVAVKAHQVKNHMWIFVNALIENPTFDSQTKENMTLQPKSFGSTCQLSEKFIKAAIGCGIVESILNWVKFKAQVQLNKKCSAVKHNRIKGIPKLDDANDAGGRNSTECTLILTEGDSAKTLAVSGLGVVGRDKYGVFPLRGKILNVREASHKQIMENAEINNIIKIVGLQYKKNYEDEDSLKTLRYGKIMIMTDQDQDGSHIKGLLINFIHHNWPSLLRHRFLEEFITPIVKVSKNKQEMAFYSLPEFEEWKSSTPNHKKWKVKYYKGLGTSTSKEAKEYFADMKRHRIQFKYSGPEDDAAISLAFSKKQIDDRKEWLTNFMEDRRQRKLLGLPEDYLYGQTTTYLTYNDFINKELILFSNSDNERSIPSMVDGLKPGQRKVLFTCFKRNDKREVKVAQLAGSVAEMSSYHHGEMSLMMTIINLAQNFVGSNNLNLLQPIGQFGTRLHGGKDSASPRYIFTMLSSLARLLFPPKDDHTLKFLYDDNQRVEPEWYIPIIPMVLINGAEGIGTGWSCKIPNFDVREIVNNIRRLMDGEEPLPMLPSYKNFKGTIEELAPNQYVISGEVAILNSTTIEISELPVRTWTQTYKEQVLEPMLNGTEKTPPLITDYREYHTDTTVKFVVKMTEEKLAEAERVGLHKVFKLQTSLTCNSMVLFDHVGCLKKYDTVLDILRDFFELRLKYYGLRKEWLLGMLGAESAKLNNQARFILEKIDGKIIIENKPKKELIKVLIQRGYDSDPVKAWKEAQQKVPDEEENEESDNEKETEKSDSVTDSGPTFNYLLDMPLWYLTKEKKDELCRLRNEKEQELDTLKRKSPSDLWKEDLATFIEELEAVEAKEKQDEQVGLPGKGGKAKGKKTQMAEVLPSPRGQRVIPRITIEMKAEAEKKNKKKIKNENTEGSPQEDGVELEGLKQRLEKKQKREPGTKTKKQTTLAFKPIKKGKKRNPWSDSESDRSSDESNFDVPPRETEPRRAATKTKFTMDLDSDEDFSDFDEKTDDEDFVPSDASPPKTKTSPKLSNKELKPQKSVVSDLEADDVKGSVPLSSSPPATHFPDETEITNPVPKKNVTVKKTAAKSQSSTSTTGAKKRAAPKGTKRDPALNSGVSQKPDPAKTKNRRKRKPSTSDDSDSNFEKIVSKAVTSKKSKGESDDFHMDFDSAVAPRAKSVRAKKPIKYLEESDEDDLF

inhibition [19] | Structure (SMILES) | Activity (HeLa [1]) [%] | Activity (HeLa [3]) [%] | IC50 (DU-145; du-145) [µM] | Activity (HeLa [4]) [%] | Activity (HeLa [5]) [%] | Activity (HeLa [6]) [%] | Activity (HeLa [7]) [%] | Activity (HeLa [8]) [%] | Activity (HeLa [9]) [%] | Activity (HeLa [10]) [%] | Activity (HeLa [11]) [%] | Activity (HeLa [12]) [%] | Activity (HeLa [13]) [%] | Activity (HeLa [14]) [%] | IC50 [15] [µM] | Activity (HeLa [16]) [%] | IC50 (T47D; t47d) [µM] | Activity (HeLa [17]) [%] | IC50 ([2]; Homo sapiens, HCT-15, 48 h) [µM] | other results
– | Cl.c1csc(-c2cc3ccccc3c(N3CCNCC3)n2)c1 | 15.05 | 60.31 | 8.25 | 7.25 | 1.85 | 85.1 | 1.23 | 3.57 | 12.7 | 7.13 | 0.02 | 0.04 | 0.18 | 99.58 | 18.1 | 67.99 | 4.51 | 16.24 | – | IC50 ([2]; hct-15): 5.45 µM
29.6% and 35.9% | Cc1ccc2cc(-c3cccs3)nc(N3CCN(C)CC3)c2c1 | – | – | – | – | – | – | – | – | – | – | – | – | – | – | – | – | – | – | – | inhibition [18]: 0%; inhibition [20]: 0%
– | CCN1CCN(c2nc(-c3cccs3)cc3ccccc23)CC1 | 17.28 | 65.03 | > 50 | 55.62 | 13.4 | 3.77 | 19.68 | 2.08 | 10.47 | 9.46 | 11.7 | 7.96 | 71.23 | 3.97 | 49 | 66.35 | 17.4 | 14.89 | 7.42 | –
0% | Cc1ccc2c(N3CCOCC3)nc(-c3cccs3)cc2c1 | – | – | – | – | – | – | – | – | – | – | – | – | – | – | – | – | – | – | – | inhibition [21]: 1.7%
– | CCN1CCN(c2nc(-c3cccs3)cc3cc(C)ccc23)CC1 | 18.01 | 65.61 | – | 63.92 | 13.57 | 3.17 | 13.75 | 2.63 | 9.77 | 13.41 | 0.22 | 0.47 | 2.37 | 96.49 | 33.9 | 58.48 | 8.45 | 17.4 | 2.41 | IC50 (DU-145; Homo sapiens, DU-145, 48 h): 17.2 µM
– | Cc1ccc2c(N3CCNCC3)nc(-c3cccs3)cc2c1.Cl | 0.58 | 59.04 | 11.7 | 1.64 | 0.67 | 96.03 | 0.27 | 86.88 | 13.49 | 1.6 | 0 | 0.17 | 0.57 | 98.87 | 8.18 | 6.13 | – | 12.75 | 0.94 | IC50 (T47D; Homo sapiens, T47D, 48 h): 7.57 µM
71.9% and 77.9% | Cc1ccc2cc(-c3cccs3)nc(N3CCOCC3)c2c1 | – | – | – | – | – | – | – | – | – | – | – | – | – | – | – | – | – | – | – | inhibition [18]: 1.1% and 3.7%; inhibition [20]: 0% and 5.1%
